Source: the EternaBench riboswitch data

System: MS2 coat protein
Test: apparent Kd, MS2 coat protein; higher = weaker binding; RNA-MaP array
Procedure, shortened: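 With or without input ligand, designed RNAs transcribed on an Illumina sequencing chip from sequenced DNA templates were incubated at room temperature with fluorescently labeled MS2 coat protein at 1.5 nM to 3 μM. The buffer was Tris-HCl pH 7.5 with KCl, MgCl2, BSA, DTT, tRNA and Tween20, and incubation ran 0.8–1.5 h at the lowest and 10–20 min at the highest concentrations. Apparent Kd is reported as the median of fits to binding curves from individual clusters. Designs measured on fewer than 10 clusters are not included.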

[1] = designed as: OFF switch for tryptophan, no ligand
[2] = ligand present: tryptophan, designed as: OFF switch for tryptophan
[3] = designed as: ON switch for flavin mononucleotide, no ligand
[4] = ligand present: flavin mononucleotide, designed as: ON switch for flavin mononucleotide
[5] = designed as: OFF switch for flavin mononucleotide, no ligand
[6] = ligand present: flavin mononucleotide, designed as: OFF switch for flavin mononucleotide
[7] = designed as: OFF switch for theophylline, no ligand
[8] = ligand present: theophylline, designed as: OFF switch for theophylline
[9] = designed as: ON switch for theophylline, no ligand
[10] = ligand present: theophylline, designed as: ON switch for theophylline

Sequence	apparent Kd [3]	apparent Kd [4]	apparent Kd [5]	apparent Kd [6]	also measured
CCCGUAAAGGCGGCCGCCACUGUAUGACAUGAGGAUCACCCAUGUAGGGAAAAUGCGAUGGUCGUCAGGACCGGGCCUCUGGCAU					apparent Kd [1]: 23.1 nM; apparent Kd [2]: 23.8 nM
CGUUAAGAACAGAAGGCCGAGAUAAUGUUCAGCGGAGGAUAUGUGGAAGAUAGAACAUGAGGAUCACCCAUGUCAACUAGUACC	6.01 nM	5.82 nM			
AGUGGUGGGAAGGAUAUCUUCCGGCGUUAGCCUAGAGAAGGUCCCACAUGAGGAUCACCCAUGUUGACAUCGGU			373 nM	183 nM	
CCAUGCGAUAUAGUGAUACAUGAGGAUCACCCAUGUAAAGUGAGAAGGCCAAAUUAAUACUAAGUGGAGGAUAUCAUCGUGAGC	53 nM	20.7 nM			
UCUAUGUUAGGAUAUCUGUUGCAUGCCUGGCCGCGAUGCAAAGAGAAGGAACAUGAGGAUCACCCAUGUCAUAU			19.3 nM	41.6 nM	
GUUGAGGGCGUGCACAUGAGGAUCACCCAUGUUCUACCUAUCGAGGAUAUAUCUGUAGGAUCAGAAUAGAAGGCGAGCAAGGUC			21.4 nM	14.8 nM	
GGCCAGGCAGCGGCCGCCACUUAGUGGGCCGAAUGUCCUUUGCUGAACAUGAGGAUCACCCAUGUAAGGACCGGGCUGUUCCGCA					apparent Kd [1]: 30.5 nM; apparent Kd [2]: 69.5 nM
CGUCUACAUGAGGAUCACCCAUGUCAGGAUAUACACCAACAACCUUCGCGAGAUAGGUGUAGAAGGGACGGGUA			8.76 nM	13.5 nM	
GUCAAAUGUCAGAAGGUAGUGAUGUACUAAGGCUAAGGAUAUGAAGAAAAGAAAAUUACCGUUGACAUGAGGAUCACCCAUGUC	13.8 nM	9.86 nM			
UUACAGAAAGGAUAUACAUGAGGAUCACCCAUGUAGUAUGAGUUGGUGAGAGUUCGUGGUAGAAGGUUCCGCAA			53 nM	55.2 nM	
GCCAUAAUCUGAGGAUAUAGAGAGAUAAGGAAGCACAUGAGGAUCACCCAUGUCCGUGGUAUAGGCAAGAAGGCAGCUGGAAUC	15.3 nM	15.7 nM			
GUGAAGAUCCUAGGAUAUGAGACACCCGUAAGCUCAGAAGGAGGACGCGUAGAGGGUAACAUGAGGAUCACCCAUGUGAGUAAG	16.9 nM	12.2 nM			
ACUAAACAUGAGGAUCACCCAUGUAAUUGAAGCUAAGGAUAUCAGAAGAAUGGUGAUUCAUGAGAAGGAAGCGAUU	86.9 nM	58.6 nM			
UAGCUGCUUCAGAAGGCCGUUGGGUGAAAACGCUCCGGGUGCCACAUGAGGAUCACCCAUGUUUCGGAGGAUAUGAAAGCAUCC			47.8 nM	201 nM	
GAUUGCAUCGAUUCUCCACUCGCACCUGAUACCAGCGAUAGAAUUCGCCCUUGGCAGCAGUACACAUGAGGAUCACCCAUGUUAU					apparent Kd [7]: 30.7 nM; apparent Kd [8]: 75 nM
CGUAGGAUCGUGGAUACCAGUACCGCCCACGACAUGAGGAUCACCCAUGUAGGUAAUCUUUACCCUUGGCAGCCAUUUUUUUCUG					apparent Kd [9]: 45.6 nM; apparent Kd [10]: 52.9 nM
GUAGUGCUAAGAGGAUAUACGUUCUGCACAUGAGGAUCACCCAUGUACAAGGAGCCCAACCGGCGGUAGAAGGCUUUGACAGGA	17.4 nM	11.3 nM			
AGUUAACCGGGUGUUCUACAUGAGGAUCACCCAUGUACACUCAGAAGGCUCGAAUCUAGGGAUGGAGAGGAUAUGAAAACUGAU			21.4 nM	36.5 nM	
CACGAGAACACUCAGGAUAUGACAAACAAGACAUGAGGAUCACCCAUGUGAAAUUACGGGUGCAAACAGAAGGGAGAAACUUACAC	48.6 nM	47.5 nM			
GCAGUGCGUGAGGAUAUGUGAGUGAACACACACACAGAAGGCACAACAUGAGGAUCACCCAUGUUCCUGGUGCC			7.62 nM	7.95 nM	
CAGACCCGGCGGGAGGAUAUACGAGAGAACACAUGAGGAUCACCCAUGUUGCACUAAACAGCGUGGUAGAAGGCCCAUCAUCUGUA	56.8 nM	11.9 nM			
CGCGUCCCGGACGAUACCAGAUAUGAGCGACACAUGAGGAUCACCCAUGUCAAUCAUGAGAUCCCUUGGCAGCGUUUGCACAACU					apparent Kd [9]: 162 nM; apparent Kd [10]: 209 nM
CUAAAGGAUGAAGGAUAUUUGAGUGACACGCAGAAAGAAGGUCAAGCUUACAUGAGGAUCACCCAUGUGCGUGAGUGCAGGUGC			14.4 nM	13.3 nM	
UGACUAAAGGAGAAGGGCCACUCCAUUACUUCGGCAGGAUAUCCAUAAACAUGAGGAUCACCCAUGUACAUACAUUGGACGGCG	8.62 nM	7.73 nM			
UCUGUGAUCAACAUGAGGAUCACCCAUGUUACCACCUCUAGGCAGGAUAUGAGCGUACUAAGAAGUCAGAAGGGCCUUUUUACG	18.3 nM	10.1 nM			
AUACACAGAGUUAGGAUAUCUACAUAAAACAAAAUAGAGAAGGAACAUGAGGAUCACCCAUGUAAUGAUCAAAC			9.99 nM	9.45 nM	
CCGCAUAUGUGCCCAAUAUAACAUGAGGAUCACCCAUGUGGUAGAAGGAAUGCUCACGGCUCUCAUUAGGAUAUACCAGACUAU	18.2 nM	17.5 nM			

Sequence	apparent Kd [3]	apparent Kd [4]	apparent Kd [5]	apparent Kd [6]	also measured
ACCUCAAUGGAUGAUACCAGCUCAAGGACGAACAUGAGGAUCACCCAUGUGACGUGGUGUAGCCCUUGGCAGCAUACUGACACCU					apparent Kd [9]: 39.4 nM; apparent Kd [10]: 21.3 nM
AUAUCAGGGUAGAAGGCAGCAUCAACAUGAGGAUCACCCAUGUAUAGGCACGUAGCCGCACGUGCUGAGGAUAUACGUUAUAAU	16.4 nM	6.41 nM			
ACAGUACAUGAGGAUCACCCAUGUAGAAGAUGCUCAGGAUAUUGUGAGUCAGGUUAUGUACAAGAAGGGAGGCACG	25.4 nM	14.1 nM			
AACCACAUGAGGAUCACCCAUGUGACCGCUCGAGGACCGGUACGGCCGCCACUCGUGGAGGGACUUAUGCGUUAUCCGGGUAAAU					apparent Kd (designed as: ON switch for tryptophan, no ligand): 19.4 nM; apparent Kd (ligand present: tryptophan, designed as: ON switch for tryptophan): 22.6 nM
ACUCUAGAAUAGAAGGCCUGAGGAAGUAGUAAAGGAGGAUAUAUCAUACGAAAUUCACAUGAGGAUCACCCAUGUUGCGCAGAC	21.2 nM	12.4 nM			
CAAACCAACUAGUAAAACAACAUGAGGAUCACCCAUGUAAGAGAGGAUAUUGAAAUCGAAAGCAACAAGAAGGCUCACCAUGUA	19.5 nM	15.8 nM			
GCUCCGCUAGCAGGAUAUGUAGGGGGAUUAUUGAUUGGGCGUAACAUGAGGAUCACCCAUGUUCCACAGAAGGGCUGGAGAAGA			107 nM	68.3 nM	
GCACAAUUAGGAUAUACAUGGGUAUAGGGUGAGACGAAUGCACAUGAGGAUCACCCAUGUAGAAGGAAUCGUCA			303 nM	332 nM	
AAAUUAAUCAGAGGAUAUAGACAUGAGGAUCACCCAUGUACCAAAAUCGCGAAGAAGGAUCCGUGCUAGAAGGCAGAAUACAUA			10.3 nM	8.65 nM	
CAAGCACCAACCGAUACCAGCUUAGUAGUAUGCUCAUUAAACAUGAGGAUCACCCAUGUGAGCCCUUGGCAGCGGAUUUCCCUGC					apparent Kd [7]: 13.3 nM; apparent Kd [8]: 20.7 nM
GGCUAACAUGAGGAUCACCCAUGUAUUGAUACCAGUAUUUGAAAAUACCCUUGGCAGCAAAUGAAGAGCGUAGCAGGGUCGAUUA					apparent Kd [9]: 11.3 nM; apparent Kd [10]: 16.8 nM
CGACAUUCAGGAUAUACAUGAGGAUCACCCAUGUUGAGAAGCACAAGAUACCAUAAAAGUAGAAGGGAACAAAA			13.3 nM	9.81 nM	
CCGUAUCCGUAGGAUAUCGACACGAGUCACGUGCGAGAAGGACGGACAUGAGGAUCACCCAUGUAUGCUUCGUG			22.6 nM	48.4 nM	
CUUUAACAUGAGGAUCACCCAUGUCCGAUGAAUUUAGGAUAUCGCAUUGGUCGUAUGAGGCGAGAAGGAAAUUGUC	28.4 nM	12.8 nM			
CUGAGCAAAGGAUAUACUAAUUGUGAGUGACCCAGUUAACGACAUGAGGAUCACCCAUGUAGAAGGUUGGAACA			26.4 nM	24.6 nM	
GAGGAGUAGUAGUCCGACACAUGAGGAUCACCCAUGUUAUGGAGAAGGCCGGAUCUGAGUAGAGCGGAGGAUAUCCUGAAUUAA	26.7 nM	19.8 nM			
CAUUGGGUCAGUUCGACAUGAGGAUCACCCAUGUAGUUAACGAGAAGGAGUACCAGCCUAAGUGACUAGGAUAUCGAUAAGUGG			37.3 nM	38.7 nM	
UGUUUUAAAGAGGAUAUGACAACGGUUCCACCGUCAGAAGGCUUUACAUGAGGAUCACCCAUGUACUGGAGUGA			17.3 nM	81.9 nM	
CAUGUACUAGGAUAUACAAUCACUCGUCAGGCAGCGUUAACACAUGAGGAUCACCCAUGUAGAAGGAGUUUAAA			8.74 nM	8.2 nM	
GGUCAACGAUUUUACAUGAGGAUCACCCAUGUUACGGUCGCCGAGGAUAUGUCAGGAUUAUCACAACAGAAGGCGGAAGACACC	16.5 nM	9.4 nM			
CGUUAGACAGGAUAUACACUGGGAAGCGCGGUUUGCGGGAGACAUGAGGAUCACCCAUGUAGAAGGGUCCGGCA			9.14 nM	9.4 nM	
ACCAUCAUUGUUAGGAUAUGUAGAGUACUGAGGCUACAGAAGGAACAUGAGGAUCACCCAUGUGUUUCGGUGUA			31 nM	126 nM	
ACAUGAGGAUCACCCAUGUCGAAGCACGCGCCACCUUCAAGCAGAAGGAAGUGACAAGUACUAGCUUAGGAUAUGCUCAAAGGU	12.3 nM	7 nM			
UCACGUCGCCGAGGAUAUGAUUACCGCUCUCCAUCAGAAGGCGGCGCGUGGUCCACAACAUGAGGAUCACCCAUGUCGAUUGAG	64.9 nM	10.7 nM			
CUCAGUGUGUAGAAGGUUUGCAUAGAAACAUCAAAAGGAUAUACAUGGUGAAGCCUUGAAACAUGAGGAUCACCCAUGUCUACG	632 nM	392 nM			
UCGUCACAUGUUAGGAUAUUGCUAGGAUCCUAGAACAAGAAGGAACAUGAGGAUCACCCAUGUCAGUGAAUCAU			23 nM	36 nM	
CCCAAGCCAGCUGAUACCAGUGACGUGGUCAGAAUGUGCGACAUGAGGAUCACCCAUGUACACCCUUGGCAGCAGUAGAACGGUU					apparent Kd [7]: 14.4 nM; apparent Kd [8]: 51.7 nM
